Assay results pooled from the literature.
In brackets after ≈: the same amount, converted by molar mass.

SMILES | organism | test | system | conditions | quantity | value
N=C(NCCCCCCNC(=N)NC(=N)Nc1ccc(Cl)cc1)NC(=N)Nc1ccc(Cl)cc1 | Acanthamoeba polyphaga | parasite growth, resazurin | – | 96 h | IC50 | 9.41 µM
CCCCCCC/C=C/C(=O)N1C(=O)/C(=C(\O)c2ccc(F)cc2)C(=O)C1CC(C)C (stereo not drawn) | Proteus vulgaris | microbial growth | ATCC33420 | – | MIC | > 200 µg/mL
CC1(C)S[C@@H]2[C@H](NC(=O)[C@H](N)c3ccccc3)C(=O)N2[C@H]1C(=O)O | Listeria monocytogenes | microbial growth, agar dilution | – | 26.93 µM | inhibition | 100%
O=C1NC(=S)S/C1=C\c1ccc(-c2ccc(N(c3ccccc3)c3ccccc3)cc2)cc1 | Bacillus subtilis | microbial killing, broth dilution | ATCC6633 | – | MBC | > 1000 µg/mL
CCOC(=O)c1nc2ccccc2c(=O)n1Cc1cn(-c2ccc([N+](=O)[O-])cc2)nn1 | Nakaseomyces glabratus | microbial growth, broth dilution | ATCC90030 | 24 h | IC50 | 316 µg/mL
Cc1ccc(-c2nn(-c3ccccc3)cc2C=c2sc(=CC#N)[nH]c2=O)cc1 | Bacillus subtilis | microbial growth, well diffusion | – | 100000 µg/mL | inhibition zone | 12 mm
C/C(O)=C1\C(=O)C(CC(C)C)N(C(=O)C=Cc2ccccc2)C1=O (stereo not drawn) | Proteus vulgaris | microbial growth | ATCC33420 | – | MIC | > 200 µg/mL
CCOC(=O)c1nc2ccccc2c(=O)n1Cc1cn(-c2ccccc2OC)nn1 | Nakaseomyces glabratus | microbial growth, broth dilution | ATCC90030 | 24 h | IC50 | 81.8 µg/mL
C[C@@H]1[C@H](O)[C@@H](C)/C=C/C=C/C=C/C=C/C=C/C=C/C=C/[C@H](O[C@@H]2O[C@H](C)[C@@H](O)[C@H](N)[C@@H]2O)C[C@@H]2O[C@](O)(C[C@@H](O)C[C@@H](O)[C@H](O)CC[C@@H](O)C[C@@H](O)CC(=O)O[C@H]1C)C[C@H](O)[C@H]2C(=O)O | Cryptococcus neoformans | microbial growth, broth dilution | ATCC90113 | – | IC50 | 0.24 µg/mL
CCCCCCC/C=C/C(=O)N1C(=O)/C(=C(\O)c2ccncc2)C(=O)C1CC(C)C (stereo not drawn) | Proteus vulgaris | microbial growth | ATCC33420 | – | MIC | > 200 µg/mL
N#CC(=Cc1cn(-c2ccccc2)nc1-c1ccccc1)C1=NC(=O)CS1 | Bacillus subtilis | microbial killing, broth dilution | – | – | MBC | 0.25 µg/mL (≈ 0.675 µM)
O=C1NC(=S)N/C1=C\c1ccc(-c2ccc(N(c3ccccc3)c3ccccc3)cc2)c2ccccc12 | Bacillus subtilis | microbial killing, broth dilution | ATCC6633 | – | MBC | > 1000 µg/mL
CCOC(=O)C=c1[nH]c(=O)c(=Cc2cn(-c3ccccc3)nc2-c2ccc(C)cc2)s1 | Bacillus subtilis | microbial growth, well diffusion | – | 100000 µg/mL | inhibition zone | 13 mm
C[C@@H]1[C@H](O)[C@@H](C)/C=C/C=C/C=C/C=C/C=C/C=C/C=C/[C@H](O[C@@H]2O[C@H](C)[C@@H](O)[C@H](N)[C@@H]2O)C[C@@H]2O[C@](O)(C[C@@H](O)C[C@@H](O)[C@H](O)CC[C@@H](O)C[C@@H](O)CC(=O)O[C@H]1C)C[C@H](O)[C@H]2C(=O)O | Nakaseomyces glabratus | microbial killing | ATCC90030 | – | MFC | 1.35 µM (≈ 1.25 µg/mL)
CCOC(=O)C=c1[nH]c(=O)c(=Cc2cn(-c3ccccc3)nc2-c2ccccc2)s1 | Bacillus subtilis | microbial growth, well diffusion | – | 100000 µg/mL | inhibition zone | 14 mm
CCOC(=O)c1nc2ccccc2c(=O)n1Cc1cn(-c2cccc(F)c2)nn1 | Nakaseomyces glabratus | microbial growth, broth dilution | ATCC90030 | 24 h | IC50 | 365 µg/mL
O=C(O)c1cn(C2CC2)c2cc(N3CCNCC3)c(F)cc2c1=O | Bacillus subtilis | microbial killing, broth dilution | – | – | MBC | 0.5 µg/mL (≈ 1.51 µM)
O=C(O)c1nc2ccccc2c(=O)n1Cc1cn(-c2ccccc2F)nn1 | Nakaseomyces glabratus | microbial growth, broth dilution | ATCC90030 | 24 h | IC50 | 174 µg/mL
